“Also recorded” adds a separate entry of the source.
Tests used:
[1] = Biodistribution in athymic nude mice bearing MDA-MB-435 breast cancer xenografts; type: in vivo; conditions: mouse; for tissue to tissue ratio at 2 h: female, athymic nu/nu, tumor and muscle, iv, total radioactivity; for tissue uptake at 0.5 h / tissue uptake at 2 h: in vivo; for tissue uptake at 0.5 h: 30 min p.i.; for tissue uptake at 2 h: 120 min p.i.
Method in brief: (§1)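 Female athymic nu/nu mice (4–5 weeks old) received 5 × 10⁶ cells s.c. into both mammary fat pads (MDA-MB-435) or both upper flanks (U87MG) and were used 2–4 weeks later with 0.05–0.4 g tumors. Each got ~2 μCi of HPLC-purified tracer in 0.1 mL saline i.v. via the tail vein. Four mice per time point were killed at 30, 60 and 120 min by pentobarbital overdose. Organs were weighed and γ-counted as %ID/g; T/B values are means ± SD.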

[2] = system: athymic nude mice bearing U87MG glioma xenografts; experiment: Biodistribution in athymic nude mice bearing U87MG glioma xenografts; type: in vivo; conditions: over the 2 h study period
Method in brief: as §1

[3] = as above; type: in vivo; conditions: mouse; for tissue to tissue ratio at 0.5 h / tissue to tissue ratio at 2 h: female, athymic nu/nu, iv, total radioactivity; for tissue uptake at 0.5 h / tissue uptake at 2 h: in vivo; for tissue uptake at 0.5 h: 30 min p.i.; for tissue uptake at 2 h: 120 min p.i.
Method in brief: as §1

[4] = system: normal athymic nude mice; experiment: Metabolism study; type: in vivo
Method in brief: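 Two normal athymic nude mice per tracer each received 100–120 μCi i.v. via the tail vein. Urine was collected by manual void at 30 and 120 min, mixed with an equal volume of 20% aqueous acetonitrile, centrifuged at 8,000 rpm and filtered (0.20 μ). Feces collected at 2 h were suspended in 2 mL 20% acetonitrile, vortexed and centrifuged.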

[5] = system: tumor-bearing mouse; experiment: Blocking experiment; type: in vivo, mice
Method in brief: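 Tumour-bearing nude mice were given ~2 μCi of the 99mTc-labelled tracer i.v. together with ~350 μg (~14 mg/kg) excess unlabelled cyclic RGD dimer. The blocker was dissolved in the dose solution at 1.75 mg/mL and filtered. Four animals were killed at 1 h p.i. by pentobarbital overdose, and organ %ID/g was compared with unblocked animals at the same time point.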

[6] = tumor uptake, MDA-MB-435 breast tumor
[7] = blood uptake (blood clearance), U87MG model
[8] = kidney uptake, MDA-MB-435 model
[9] = muscle uptake, MDA-MB-435 model

| Structure (SMILES) | tissue to tissue ratio at 2 h [1] | tissue uptake at 0.5 h [1, 6] [%ID/g] | tissue uptake at 2 h [1, 6] [%ID/g] | tissue to tissue ratio at 0.5 h ([3]; tumor and liver) | tissue to tissue ratio at 2 h ([3]; tumor and liver) | tissue to tissue ratio at 0.5 h ([3]; tumor and whole blood) | tissue to tissue ratio at 2 h ([3]; tumor and whole blood) | tissue uptake at 0.5 h ([3]; kidney uptake, U87MG model) [%ID/g] | tissue uptake at 2 h ([3]; kidney uptake, U87MG model) [%ID/g] | tissue uptake at 0.5 h ([3]; muscle uptake, U87MG model) [%ID/g] | tissue uptake at 2 h ([3]; muscle uptake, U87MG model) [%ID/g] | tissue uptake at 0.5 h ([3]; tumor uptake, U87MG glioma) [%ID/g] | tissue uptake at 2 h ([3]; tumor uptake, U87MG glioma) [%ID/g] | also measured |
| --- | --- | --- | --- | --- | --- | --- | --- | --- | --- | --- | --- | --- | --- | --- |
| N=C(N)NCCC[C@@H]1NC(=O)[C@H](CCCCNC(=O)CC[C@H](NC(=O)CCOCCOCCOCCOCCNC(=O)c2ccc(NN)nc2)C(=O)NCCCC[C@@H]2NC(=O)[C@@H](Cc3ccccc3)NC(=O)[C@H](CC(=O)O)NC(=O)CNC(=O)[C@H](CCCNC(=N)N)NC2=O)NC(=O)[C@@H](Cc2ccccc2)NC(=O)[C@H](CC(=O)O)NC(=O)CNC1=O [^99mTc-PEG4-dimer, [^99mTc(HYNIC-PEG4-dimer)(tricine)(TPPTS)], metal not drawn, reference compound] | 2.91 ± 0.6 | 3.49 ± 0.62 | 3.82 ± 0.54 | – | – | – | – | – | – | – | – | – | – | – |
| N=C(N)NCCC[C@@H]1NC(=O)[C@H](CCCCNC(=O)CCOCCOCCOCCOCCNC(=O)CC[C@H](NC(=O)CCOCCOCCOCCOCCNC(=O)c2ccc(NN)nc2)C(=O)NCCOCCOCCOCCOCCC(=O)NCCCC[C@@H]2NC(=O)[C@@H](Cc3ccccc3)NC(=O)[C@H](CC(=O)O)NC(=O)CNC(=O)[C@H](CCCNC(=N)N)NC2=O)NC(=O)[C@@H](Cc2ccccc2)NC(=O)[C@H](CC(=O)O)NC(=O)CNC1=O [^99mTc-3PEG4-dimer, [^99mTc(HYNIC-3PEG4-dimer)(tricine)(TPPTS)], metal not drawn] | – | – | – | 2.13 ± 0.87 | 3.49 ± 1.64 | 6.72 ± 2.88 | 48.8 ± 18.7 | 17.6 ± 0.73 | 9.89 ± 1.2 | 1.45 ± 0.2 | 1 ± 0.22 | 8.17 ± 0.68 | 9.74 ± 3.22 | glioma uptake relative to ^99mTc-PEG4-monomer [2]: ~3 ×; tissue uptake at 0.5 h [3, 7]: 1.02 ± 0.22 %ID/g; tissue uptake at 2 h [3, 7]: 0.17 ± 0.02 %ID/g; tissue uptake at 0.5 h ([3]; liver uptake, U87MG model): 3.14 ± 0.18 %ID/g; tissue uptake at 2 h ([3]; liver uptake, U87MG model): 2.92 ± 0.77 %ID/g; tissue uptake at 2 h ([3]; tumor uptake, U87MG glioma, tumor size 0.5 g – 1.6 g or 500 – 1700 mm^3): 4 to 6 %ID/g; tissue uptake at 2 h ([3]; tumor uptake, U87MG glioma, tumor size <0.05 g or <50 mm^3): 2 to 4 %ID/g; metabolism during excretion from the hepatobiliary route ([4]; feces at 120 min p.i.): ~ 30%; metabolic stability during excretion from the renal route ([4]; urine at 30 and 120 min p.i.): remained intact |
| N=C(N)NCCC[C@@H]1NC(=O)[C@H](CCCCNC(=O)CCOCCOCCOCCOCCNC(=O)CC[C@H](NC(=O)c2ccc(NN)nc2)C(=O)NCCOCCOCCOCCOCCC(=O)NCCCC[C@@H]2NC(=O)[C@@H](Cc3ccccc3)NC(=O)[C@H](CC(=O)O)NC(=O)CNC(=O)[C@H](CCCNC(=N)N)NC2=O)NC(=O)[C@@H](Cc2ccccc2)NC(=O)[C@H](CC(=O)O)NC(=O)CNC1=O [^99mTc-2PEG4-dimer, [^99mTc(HYNIC-2PEG4-dimer)(tricine)(TPPTS)], metal not drawn] | 6.52 ± 1.72 | 5.2 ± 1.74 | 9.77 ± 2.66 | 2.59 ± 0.45 | 3.33 ± 0.64 | 9.63 ± 1.32 | 29.1 ± 8.54 | 20.8 ± 2.32 | 10.2 ± 1.37 | 2.18 ± 0.37 | 1.27 ± 0.2 | 11.2 ± 1.96 | 8.31 ± 2.31 | uptake in the blood and kidneys in the presence of E[c(RGDfK)]2 ([5]; 60 min p.i., versus without blocking agent): comparable; tumor uptake on co-injection of excess E[c(RGDfK)]2 ([5]; result in words): partially blocked; tissue uptake at 0.5 h [1, 8]: 14.4 ± 4.09 %ID/g; tissue uptake at 2 h [1, 8]: 13.8 ± 5.36 %ID/g; tissue uptake at 0.5 h ([1]; liver uptake, MDA-MB-435 model): 2.97 ± 0.63 %ID/g; tissue uptake at 2 h ([1]; liver uptake, MDA-MB-435 model): 3.27 ± 1.09 %ID/g; tissue uptake at 0.5 h [1, 9]: 1.76 ± 0.56 %ID/g; tissue uptake at 2 h [1, 9]: 1.51 ± 0.35 %ID/g; metabolic stability during excretion from renal and hepatobiliary routes ([4]; urine and feces over 2 h): high metabolic stability; also recorded: remained intact; also recorded: very high metabolic stability |
